Source: the array DNA melting data of Ke et al. (doi:10.1101/2024.01.08.574731)

Legend:
[1] = folding enthalpy; higher = less favourable; fluorescence melt of hairpins on a sequencing array, two-state fit; settings: sodium 0.088 M
Summary of the method: (§1)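 On a sequenced MiSeq flow cell, library hairpins with annealed Cy3 and quencher oligos were imaged for Cy3 fluorescence in 2.5 °C steps up to 60 °C, in 50 mM Na-HEPES pH 8.0, 25 mM NaCl. Normalisation used pre-quench Cy3 and control constructs. Bootstrapped two-state fits gave melting temperature and folding enthalpy, combined by inverse variance across four replicates and with fitted temperatures raised by 9.35 °C to match UV melts.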

[2] = melting temperature; fluorescence melt of hairpins on a sequencing array, two-state fit, raised by 9.35 °C to match UV melts; settings: sodium 0.088 M
Summary of the method: as §1

AAAGTGAAAACTTT (((((....)))))
folding enthalpy [1]: -11.1 kcal/mol
Tm [2]: 33 °C

AAATCGAAAGATTT (((((....)))))
folding enthalpy [1]: -13.6 kcal/mol
Tm [2]: 46.6 °C

AACCTGAAAAGGTT (((((....)))))
folding enthalpy [1]: -20 kcal/mol
Tm [2]: 45.5 °C

AACGTGAAAACGTT (((((....)))))
folding enthalpy [1]: -19.2 kcal/mol
Tm [2]: 48 °C

AACTTGAAAAAGTT (((((....)))))
folding enthalpy [1]: -14.2 kcal/mol
Tm [2]: 30.4 °C

AAGACGAAAGTCTT (((((....)))))
folding enthalpy [1]: -20.1 kcal/mol
Tm [2]: 52.7 °C

AAGCGGAAACGCTT (((((....)))))
folding enthalpy [1]: -17.5 kcal/mol
Tm [2]: 57.3 °C

AAGGGGAAACCCTT (((((....)))))
folding enthalpy [1]: -13.8 kcal/mol
Tm [2]: 46 °C

AAGGTGAAAACCTT (((((....)))))
folding enthalpy [1]: -17.5 kcal/mol
Tm [2]: 43.2 °C

AAGTCGAAAGACTT (((((....)))))
folding enthalpy [1]: -18.3 kcal/mol
Tm [2]: 52.6 °C

AATACGAAAGTATT (((((....)))))
folding enthalpy [1]: -15.3 kcal/mol
Tm [2]: 44.8 °C

AATGTGAAAACATT (((((....)))))
folding enthalpy [1]: -15 kcal/mol
Tm [2]: 37.8 °C

ACAACGAAAGTTGT (((((....)))))
folding enthalpy [1]: -21.6 kcal/mol
Tm [2]: 53.6 °C

ACAAGGAAACTTGT (((((....)))))
folding enthalpy [1]: -12.6 kcal/mol
Tm [2]: 40.3 °C

ACACGGAAACGTGT (((((....)))))
folding enthalpy [1]: -24 kcal/mol
Tm [2]: 55.1 °C

ACATAGAAATATGT (((((....)))))
folding enthalpy [1]: -7.88 kcal/mol
Tm [2]: 24.6 °C

ACCCAGAAATGGGT (((((....)))))
folding enthalpy [1]: -18.3 kcal/mol
Tm [2]: 47.9 °C

ACGATGAAAATCGT (((((....)))))
folding enthalpy [1]: -19 kcal/mol
Tm [2]: 51 °C

ACTTCGAAAGAAGT (((((....)))))
folding enthalpy [1]: -20.8 kcal/mol
Tm [2]: 50.8 °C

AGATCGAAAGATCT (((((....)))))
folding enthalpy [1]: -23.2 kcal/mol
Tm [2]: 50.9 °C

AGCTTGAAAAAGCT (((((....)))))
folding enthalpy [1]: -17.4 kcal/mol
Tm [2]: 47.9 °C

AGGTAGAAATACCT (((((....)))))
folding enthalpy [1]: -14.5 kcal/mol
Tm [2]: 33.5 °C

AGTACGAAAGTACT (((((....)))))
folding enthalpy [1]: -21.4 kcal/mol
Tm [2]: 54.1 °C

AGTCGGAAACGACT (((((....)))))
folding enthalpy [1]: -20.1 kcal/mol
Tm [2]: 54.3 °C

AGTTCGAAAGAACT (((((....)))))
folding enthalpy [1]: -20.8 kcal/mol
Tm [2]: 55.4 °C

ATACAGAAATGTAT (((((....)))))
folding enthalpy [1]: -10.4 kcal/mol
Tm [2]: 25.3 °C

ATCAGTGAAAAATCACTGAA ....................
folding enthalpy [1]: -20.6 kcal/mol
Tm [2]: 31.9 °C

ATCAGTGAGAAATCACTGAA ....................
folding enthalpy [1]: -14.1 kcal/mol
Tm [2]: 46.2 °C

ATCCAGAAATGGAT (((((....)))))
folding enthalpy [1]: -14.3 kcal/mol
Tm [2]: 41.2 °C

ATCCGGAAACGGAT (((((....)))))
folding enthalpy [1]: -20.7 kcal/mol
Tm [2]: 52.8 °C

ATTCCGAAAGGAAT (((((....)))))
folding enthalpy [1]: -20.8 kcal/mol
Tm [2]: 52.4 °C

CAAACAGAAATGGTTG (((.((....)).)))
folding enthalpy [1]: -13 kcal/mol
Tm [2]: 29.4 °C

CATCAGAAATGATG (((((....)))))
folding enthalpy [1]: -18.6 kcal/mol
Tm [2]: 41.7 °C

CATCTGAAAAGATG (((((....)))))
folding enthalpy [1]: -25.1 kcal/mol
Tm [2]: 44.5 °C

CATTTGAAAAAATG (((((....)))))
folding enthalpy [1]: -11.1 kcal/mol
Tm [2]: 32.1 °C

CCCCAGAAATGGGG (((((....)))))
folding enthalpy [1]: -16 kcal/mol
Tm [2]: 52.2 °C

CCGAAGAAATTCGG (((((....)))))
folding enthalpy [1]: -19.2 kcal/mol
Tm [2]: 46.9 °C

CCGGAGAAATCCGG (((((....)))))
folding enthalpy [1]: -21.4 kcal/mol
Tm [2]: 56.5 °C

CCGTGGAAACACGG (((((....)))))
folding enthalpy [1]: -29.2 kcal/mol
Tm [2]: 59.1 °C

CGAAAGAAATTTCG (((((....)))))
folding enthalpy [1]: -13.6 kcal/mol
Tm [2]: 38.5 °C

CGAACACGGAAACGTTCG (((..(((....))))))
folding enthalpy [1]: -32.4 kcal/mol
Tm [2]: 42.7 °C

CGAACCGGAAACGGCTCG (((.(((....))).)))
folding enthalpy [1]: -35.5 kcal/mol
Tm [2]: 49.9 °C

CGAACCGGAAACGGGTCG (((.(((....))).)))
folding enthalpy [1]: -33.9 kcal/mol
Tm [2]: 58.3 °C

CGAACGGAAACGTGCTCG ((((((....)))..)))
folding enthalpy [1]: -15.1 kcal/mol
Tm [2]: 28.5 °C

CGAACGGAAACGTGTCG ((((((....))).)))
folding enthalpy [1]: -23.1 kcal/mol
Tm [2]: 38.5 °C

CGAAGGAAACTTCG (((((....)))))
folding enthalpy [1]: -21.5 kcal/mol
Tm [2]: 48.6 °C

CGAAGGCGGAAACGCTCG (((..(((....))))))
folding enthalpy [1]: -20.8 kcal/mol
Tm [2]: 37.5 °C

CGAATCGGAAACGAATCG (((.(((....))).)))
folding enthalpy [1]: -37.4 kcal/mol
Tm [2]: 44.7 °C

CGAATCGGAAACGATCG (((.(((....))))))
folding enthalpy [1]: -32.4 kcal/mol
Tm [2]: 45.6 °C

CGACACGGAAACGTATCG (((.(((....))).)))
folding enthalpy [1]: -28.1 kcal/mol
Tm [2]: 42.3 °C

CGACACGGAAACGTTTCG (((.(((....))).)))
folding enthalpy [1]: -33.7 kcal/mol
Tm [2]: 44.8 °C

CGACCCGGAAACGGATCG (((.(((....))).)))
folding enthalpy [1]: -33.4 kcal/mol
Tm [2]: 48.8 °C

CGACCCGGAAACGGCTCG (((.(((....))).)))
folding enthalpy [1]: -23.7 kcal/mol
Tm [2]: 40.1 °C

CGACCGGAAACGGAATCG ((((((....)))..)))
folding enthalpy [1]: -14.3 kcal/mol
Tm [2]: 35.7 °C

CGACCGGAAACGGACTCG ((((((....)))..)))
folding enthalpy [1]: -12.9 kcal/mol
Tm [2]: 30.7 °C

CGACCGGAAACGGGATCG ((((((....)))..)))
folding enthalpy [1]: -15.7 kcal/mol
Tm [2]: 38.8 °C

CGACCGGAAACGGGTTCG ((((((....)))..)))
folding enthalpy [1]: -21.4 kcal/mol
Tm [2]: 38.9 °C

CGACCGGAAACGGTATCG ((((((....)))..)))
folding enthalpy [1]: -13.6 kcal/mol
Tm [2]: 33.6 °C

CGACTCCGGAAACGGTCG (((..(((....))))))
folding enthalpy [1]: -24.1 kcal/mol
Tm [2]: 38.4 °C

CGAGAACGGAAACGTTCG (((..(((....))))))
folding enthalpy [1]: -25.3 kcal/mol
Tm [2]: 52.9 °C

CGAGCACGGAAACGTTCG (((..(((....))))))
folding enthalpy [1]: -13.5 kcal/mol
Tm [2]: 36.7 °C

CGAGCGGAAACGCTTCG ((((((....))).)))
folding enthalpy [1]: -15 kcal/mol
Tm [2]: 50.6 °C

CGAGGCGGAAACGCTTCG (((.(((....))).)))
folding enthalpy [1]: -35.3 kcal/mol
Tm [2]: 55.3 °C

CGATACCGGAAACGGTCG (((..(((....))))))
folding enthalpy [1]: -12.3 kcal/mol
Tm [2]: 35.1 °C

CGATACGGAAACGTTCG (((.(((....))))))
folding enthalpy [1]: -28.6 kcal/mol
Tm [2]: 42.3 °C

CGATCCGGAAACGGTCG (((.(((....))))))
folding enthalpy [1]: -29.1 kcal/mol
Tm [2]: 50.5 °C

CGATCGGAAACGACGTCG ((((((....)))..)))
folding enthalpy [1]: -18.6 kcal/mol
Tm [2]: 40.8 °C

CGATCGGAAACGAGGTCG ((((((....)))..)))
folding enthalpy [1]: -13.5 kcal/mol
Tm [2]: 31 °C

CGATCGGAAACGAGTCG ((((((....))).)))
folding enthalpy [1]: -24.7 kcal/mol
Tm [2]: 39.9 °C

CGATCGGAAACGAGTTCG ((((((....)))..)))
folding enthalpy [1]: -20.5 kcal/mol
Tm [2]: 34.3 °C

CGATGCGGAAACGCCTCG (((.(((....))).)))
folding enthalpy [1]: -40.4 kcal/mol
Tm [2]: 48.1 °C

CGATGCGGAAACGCTTCG (((.(((....))).)))
folding enthalpy [1]: -41.7 kcal/mol
Tm [2]: 53 °C

CGATGGCGGAAACGCTCG (((..(((....))))))
folding enthalpy [1]: -15.8 kcal/mol
Tm [2]: 38.5 °C

CGATTCGGAAACGATCG (((.(((....))))))
folding enthalpy [1]: -32.8 kcal/mol
Tm [2]: 44 °C

CGCAACGGAAACGTGGCG (((.(((....))).)))
folding enthalpy [1]: -46.5 kcal/mol
Tm [2]: 57.7 °C

CGCAAGAAATTGCG (((((....)))))
folding enthalpy [1]: -29.6 kcal/mol
Tm [2]: 53.3 °C

CGCACCGGAAACGGCGCG (((.(((....))).)))
folding enthalpy [1]: -52.1 kcal/mol
Tm [2]: 60.9 °C

CGCACGGAAACGTCCGCG ((((((....)))..)))
folding enthalpy [1]: -19.1 kcal/mol
Tm [2]: 41.2 °C

CGCACGGAAACGTCGGCG ((((((....)))..)))
folding enthalpy [1]: -24 kcal/mol
Tm [2]: 46.6 °C

CGCACTCGGAAACGAGCG (((..(((....))))))
folding enthalpy [1]: -14.1 kcal/mol
Tm [2]: 39.9 °C

CGCAGCGGAAACGCCGCG (((.(((....))).)))
folding enthalpy [1]: -34 kcal/mol
Tm [2]: 58 °C

CGCAGGAAACTGCG (((((....)))))
folding enthalpy [1]: -25.9 kcal/mol
Tm [2]: 60.3 °C

CGCAGTCGGAAACGAGCG (((..(((....))))))
folding enthalpy [1]: -10.9 kcal/mol
Tm [2]: 36 °C

CGCATACGGAAACGTGCG (((..(((....))))))
folding enthalpy [1]: -30.2 kcal/mol
Tm [2]: 48.9 °C

CGCCATCGGAAACGAGCG (((..(((....))))))
folding enthalpy [1]: -18.1 kcal/mol
Tm [2]: 37 °C

CGCCCGGAAACGGAGCG ((((((....))).)))
folding enthalpy [1]: -31.8 kcal/mol
Tm [2]: 58.3 °C

CGCCCGGAAACGGCCGCG ((((((....)))..)))
folding enthalpy [1]: -19.6 kcal/mol
Tm [2]: 43.8 °C

CGCCCGGAAACGGGAGCG ((((((....)))..)))
folding enthalpy [1]: -15.3 kcal/mol
Tm [2]: 55.3 °C

CGCCGCGGAAACGCAGCG (((.(((....))).)))
folding enthalpy [1]: -37.5 kcal/mol
Tm [2]: 59 °C

CGCCTACGGAAACGTGCG (((..(((....))))))
folding enthalpy [1]: -23.2 kcal/mol
Tm [2]: 39.4 °C

CGCCTCCGGAAACGGGCG (((..(((....))))))
folding enthalpy [1]: -25.6 kcal/mol
Tm [2]: 48.1 °C

CGCGACGGAAACGTAGCG (((.(((....))).)))
folding enthalpy [1]: -38.6 kcal/mol
Tm [2]: 58.6 °C

CGCGACGGAAACGTGGCG (((.(((....))).)))
folding enthalpy [1]: -49 kcal/mol
Tm [2]: 56.9 °C

CGCGACGGAAACGTTGCG (((.(((....))).)))
folding enthalpy [1]: -54.2 kcal/mol
Tm [2]: 61 °C

CGCGCCGGAAACGGGCG (((.(((....))))))
folding enthalpy [1]: -26.4 kcal/mol
Tm [2]: 60.4 °C
